# Experimental data: PMC10209341 (Heliyon, 2023)
# Where two headings read alike, the source gives them in different places.
# Key:
# [1] = tested on: HCT116 cells; assay: Rescue of Lenvatinib-induced pyroptosis in pretreated HCT116 cells; format: cell-based; settings: then stimulated with Lenvatinib
# [2] = tested on: Hep3B2.1-7 xenograft; assay: Hep3B2.1-7 hepatoma xenograft model; format: in vivo, Balb/c nude mice; settings: Hep3B2.1-7 model; for growth inhibition rate: terminated day 15
# Method in brief: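 Female Balb/c nude mice, 6–8 weeks old, carrying s.c. Hep3B2.1-7 xenografts. Tumours established as for the HCT116 initial model (~150 mm3). Tumour volume (0.5 × a × b²) measured every three days and body weight monitored. At the end, mice sacrificed under anaesthesia and major organs taken for H&E.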
# [3] = Sub-acute toxicity study; format: in vivo, C57BL/6 mice; settings: for deaths during the study / body weight: 25 days; for deaths during the study: female C57BL/6 mice
# Method in brief: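 Female C57BL/6 mice dosed orally for 25 days with vehicle, test compound 100 mg/kg or reference drug 40 mg/kg. Body weight and survival followed. Livers imaged and H&E stained. Plasma BUN, CREA, GLB, UREAL, ALP, AST and ALT measured (n = 3).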
# [4] = tested on: HUVECs; assay: Transwell invasion assay of HUVECs; format: cell-based; settings: 1.25 μM, 24 h
# Method in brief: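 HUVECs (4 × 10^4) in growth-factor-free ECM medium went into Matrigel-coated transwell upper chambers; the lower chamber held ECM with growth factors. Test compound (1.25 μM) or DMSO was added to the upper cells for 24 h. Non-invading cells were scraped off, and invaded cells were fixed in 4% paraformaldehyde, stained with crystal violet and photographed. Values are mean ± SD, n = 3.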
# [5] = target: VEGFR2 (Homo sapiens, UniProt P35968); assay: Kinase inhibition assay; format: biochemical
# Chain of VEGFR2 (P35968 20-1356): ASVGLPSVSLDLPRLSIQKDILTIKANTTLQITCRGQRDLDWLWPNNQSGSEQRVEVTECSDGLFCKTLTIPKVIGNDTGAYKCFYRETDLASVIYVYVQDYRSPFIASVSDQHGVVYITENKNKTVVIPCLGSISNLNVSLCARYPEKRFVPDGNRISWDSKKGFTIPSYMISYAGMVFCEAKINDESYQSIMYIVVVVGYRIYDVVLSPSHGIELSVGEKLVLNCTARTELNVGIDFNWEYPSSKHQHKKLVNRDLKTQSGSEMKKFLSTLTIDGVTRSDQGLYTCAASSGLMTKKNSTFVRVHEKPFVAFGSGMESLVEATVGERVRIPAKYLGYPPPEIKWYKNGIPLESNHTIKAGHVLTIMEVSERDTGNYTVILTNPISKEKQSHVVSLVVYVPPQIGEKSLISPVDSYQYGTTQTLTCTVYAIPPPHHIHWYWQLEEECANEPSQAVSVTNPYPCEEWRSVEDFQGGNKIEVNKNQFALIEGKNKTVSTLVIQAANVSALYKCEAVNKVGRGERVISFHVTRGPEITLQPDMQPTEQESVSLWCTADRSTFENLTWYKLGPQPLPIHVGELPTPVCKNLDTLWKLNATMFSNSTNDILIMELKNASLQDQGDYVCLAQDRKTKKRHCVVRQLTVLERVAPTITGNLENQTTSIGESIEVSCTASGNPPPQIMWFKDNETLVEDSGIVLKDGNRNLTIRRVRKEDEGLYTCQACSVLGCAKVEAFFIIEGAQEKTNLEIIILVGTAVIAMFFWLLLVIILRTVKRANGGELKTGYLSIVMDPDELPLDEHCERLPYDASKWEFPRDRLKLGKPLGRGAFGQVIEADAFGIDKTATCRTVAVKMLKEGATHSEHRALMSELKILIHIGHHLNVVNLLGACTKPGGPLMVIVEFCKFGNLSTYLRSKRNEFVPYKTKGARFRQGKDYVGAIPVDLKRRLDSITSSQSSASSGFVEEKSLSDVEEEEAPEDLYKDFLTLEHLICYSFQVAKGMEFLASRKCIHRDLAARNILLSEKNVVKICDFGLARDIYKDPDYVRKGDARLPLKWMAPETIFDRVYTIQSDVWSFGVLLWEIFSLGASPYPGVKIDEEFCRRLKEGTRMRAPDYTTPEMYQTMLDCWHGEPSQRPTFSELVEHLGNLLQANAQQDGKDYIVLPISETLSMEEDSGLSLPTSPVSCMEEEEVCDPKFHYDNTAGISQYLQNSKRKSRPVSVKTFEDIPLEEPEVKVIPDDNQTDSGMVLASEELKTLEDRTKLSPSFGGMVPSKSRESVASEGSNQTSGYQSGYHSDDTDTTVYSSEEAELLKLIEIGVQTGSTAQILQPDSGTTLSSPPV
# Method in brief: (§1)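 Run by an outside contract provider as part of a panel covering VEGFR1-3, FGFR1-4 and PDGFR. Test compound was tested across a gradient of concentrations, and IC50 was calculated from the resulting concentration-response data.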
# [6] = tested on: HepG2 xenograft; assay: HepG2 hepatoma xenograft model; format: in vivo, Balb/c nude mice
# Method in brief: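 Female Balb/c nude mice, 6–8 weeks old, carrying s.c. HepG2 xenografts. Tumours established as for the HCT116 initial model (~150 mm3). Groups: vehicle, test compound 50 mg/kg, reference drug 30 mg/kg; n = 5. Tumour volume (0.5 × a × b²) measured every three days and body weight followed. At the end of treatment, organs taken for H&E.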
# [7] = tested on: VEGFR2 phosphorylation; assay: Western blot of VEGF-induced phosphorylation in HUVECs; format: cell-based; settings: 3.3 μM
# Method in brief: (§2)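 HUVEC lysates made in RIPA buffer and protein measured by BCA. 100 μg protein run on 10% SDS-PAGE and transferred to nitrocellulose. Membranes blocked 2 h in TBST with 5% milk, then primary antibody overnight at 4 °C and secondary 1 h at room temperature. Bands detected by ECL.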
# [8] = tested on: tumor tissues; assay: Immunohistochemistry of xenograft tumor tissues; format: in vivo, Balb/c nude mice; settings: vs controls
# Method in brief: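 At the end of xenograft treatment, mice sacrificed under anaesthesia and tumours excised. Tumour sections stained by immunohistochemistry for Ki67 (proliferation) and CD31 (microvessels), plus TUNEL for apoptotic cells. Imaged at ×20.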
# [9] = tested on: VEGF165-induced HUVECs; assay: EdU incorporation assay in HUVECs; format: cell-based
# Method in brief: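 HUVECs were kept in medium with 10% FBS at 37 °C and 5% CO2, then plated at 1 × 10^4 cells/well in 96-well plates. Cells received a range of test-compound concentrations or solvent control and were stained with an EdU proliferation kit plus Hoechst 33342. Under a fluorescence microscope, the read-out was the ratio of EdU-positive to Hoechst-positive cells. Values are mean ± SD from three independent experiments.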
# [10] = tested on: HCT116 xenograft; assay: HCT116 xenograft, initial tumor model; format: in vivo, Balb/c nude mice
# Method in brief: (§3)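 Female Balb/c nude mice, 6–8 weeks old. HCT116 cells (5 × 10^6 in 100 μL PBS) injected s.c. into the right flank. All given orally once daily. Tumour volume (0.5 × a × b²) measured every three days.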
# [11] = tested on: LO2 cells; assay: Microscopy imaging of cell morphology; format: cell-based; settings: 48 h
# Method in brief: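 LO2 cells exposed 48 h to test compound or reference drug and imaged by microscopy. Scored features were apoptotic bodies and ballooned cell membranes typical of pyroptosis.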
# [12] = tested on: STAT3 phosphorylation; assay: Western blot of VEGF-induced phosphorylation in HUVECs; format: cell-based; settings: 1.0 μM
# Method in brief: as §2
# [13] = tested on: N-GSDME and cleaved-caspase3 in HCT116, Hep3B2.1-7 and HepG2 cells; assay: Western blot of pyroptosis-related proteins; format: cell-based; settings: 48 h
# Method in brief: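 HCT116, Hep3B2.1-7 and HepG2 cells treated 48 h with graded concentrations of test compound or reference drug, then lysed in RIPA. 100 μg protein run on 10% SDS-PAGE and blotted to nitrocellulose. Probed for GSDME, N-GSDME, caspase-3 and cleaved caspase-3, with ECL detection. Bands quantified as ratio to GAPDH; three independent experiments.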
# [14] = target: VEGFR1 (Homo sapiens, UniProt P17948); assay: Kinase inhibition assay; format: biochemical
# Chain of VEGFR1 (P17948 27-1338): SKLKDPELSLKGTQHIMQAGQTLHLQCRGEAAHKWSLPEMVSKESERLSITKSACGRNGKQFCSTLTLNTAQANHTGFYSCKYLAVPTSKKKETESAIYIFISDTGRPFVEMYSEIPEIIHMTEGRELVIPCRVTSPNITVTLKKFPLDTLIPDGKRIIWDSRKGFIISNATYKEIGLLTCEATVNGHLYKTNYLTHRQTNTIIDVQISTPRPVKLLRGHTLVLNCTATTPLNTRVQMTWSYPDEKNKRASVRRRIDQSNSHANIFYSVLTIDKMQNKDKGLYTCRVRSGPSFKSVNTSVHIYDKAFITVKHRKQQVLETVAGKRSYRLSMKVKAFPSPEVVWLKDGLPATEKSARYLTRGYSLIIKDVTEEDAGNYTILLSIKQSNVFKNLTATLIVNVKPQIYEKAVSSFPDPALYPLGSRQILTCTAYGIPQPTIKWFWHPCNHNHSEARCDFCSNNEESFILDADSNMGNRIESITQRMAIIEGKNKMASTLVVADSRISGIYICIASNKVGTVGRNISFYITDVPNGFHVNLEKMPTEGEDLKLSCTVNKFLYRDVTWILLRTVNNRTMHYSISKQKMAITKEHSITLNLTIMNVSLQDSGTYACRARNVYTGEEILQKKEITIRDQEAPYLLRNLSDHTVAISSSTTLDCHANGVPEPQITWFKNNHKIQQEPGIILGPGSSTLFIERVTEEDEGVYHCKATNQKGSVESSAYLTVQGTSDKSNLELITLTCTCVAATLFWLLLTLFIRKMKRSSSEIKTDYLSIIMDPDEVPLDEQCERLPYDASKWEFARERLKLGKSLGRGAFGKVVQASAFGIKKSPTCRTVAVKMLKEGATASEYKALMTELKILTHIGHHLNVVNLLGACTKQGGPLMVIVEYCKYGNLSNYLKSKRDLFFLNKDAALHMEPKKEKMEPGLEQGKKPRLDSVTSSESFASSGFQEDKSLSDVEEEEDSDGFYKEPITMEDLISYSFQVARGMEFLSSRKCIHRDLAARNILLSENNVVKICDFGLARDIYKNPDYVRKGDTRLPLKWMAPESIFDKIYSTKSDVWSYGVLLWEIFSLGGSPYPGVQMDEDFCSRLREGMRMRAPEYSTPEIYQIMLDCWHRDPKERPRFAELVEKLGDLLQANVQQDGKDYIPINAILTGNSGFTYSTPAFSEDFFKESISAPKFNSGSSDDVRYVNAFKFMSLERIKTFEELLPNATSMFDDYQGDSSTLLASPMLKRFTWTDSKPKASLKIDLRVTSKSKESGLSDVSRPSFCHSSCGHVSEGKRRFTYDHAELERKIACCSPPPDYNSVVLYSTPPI
# Method in brief: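 Kinase activity tested by a contract provider over a gradient of test-compound concentrations. IC50 derived by fitting the concentration–response data.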
# [15] = tested on: HUVECs; assay: HUVEC tube formation assay; format: cell-based; settings: 3 μM, 6 h
# Method in brief: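 Wells were pre-chilled, coated with Matrigel and polymerised at 37 °C for 1 h. HUVECs in ECM medium were seeded on the Matrigel at 2 × 10^4 cells/well together with test compound (3 μM). After 6 h, tube formation was observed by microscopy. Values are mean ± SD from three independent experiments.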
# [16] = target: VEGFR3 (Homo sapiens, UniProt P35916); assay: Kinase inhibition assay; format: biochemical
# Chain of VEGFR3 (P35916 25-1363): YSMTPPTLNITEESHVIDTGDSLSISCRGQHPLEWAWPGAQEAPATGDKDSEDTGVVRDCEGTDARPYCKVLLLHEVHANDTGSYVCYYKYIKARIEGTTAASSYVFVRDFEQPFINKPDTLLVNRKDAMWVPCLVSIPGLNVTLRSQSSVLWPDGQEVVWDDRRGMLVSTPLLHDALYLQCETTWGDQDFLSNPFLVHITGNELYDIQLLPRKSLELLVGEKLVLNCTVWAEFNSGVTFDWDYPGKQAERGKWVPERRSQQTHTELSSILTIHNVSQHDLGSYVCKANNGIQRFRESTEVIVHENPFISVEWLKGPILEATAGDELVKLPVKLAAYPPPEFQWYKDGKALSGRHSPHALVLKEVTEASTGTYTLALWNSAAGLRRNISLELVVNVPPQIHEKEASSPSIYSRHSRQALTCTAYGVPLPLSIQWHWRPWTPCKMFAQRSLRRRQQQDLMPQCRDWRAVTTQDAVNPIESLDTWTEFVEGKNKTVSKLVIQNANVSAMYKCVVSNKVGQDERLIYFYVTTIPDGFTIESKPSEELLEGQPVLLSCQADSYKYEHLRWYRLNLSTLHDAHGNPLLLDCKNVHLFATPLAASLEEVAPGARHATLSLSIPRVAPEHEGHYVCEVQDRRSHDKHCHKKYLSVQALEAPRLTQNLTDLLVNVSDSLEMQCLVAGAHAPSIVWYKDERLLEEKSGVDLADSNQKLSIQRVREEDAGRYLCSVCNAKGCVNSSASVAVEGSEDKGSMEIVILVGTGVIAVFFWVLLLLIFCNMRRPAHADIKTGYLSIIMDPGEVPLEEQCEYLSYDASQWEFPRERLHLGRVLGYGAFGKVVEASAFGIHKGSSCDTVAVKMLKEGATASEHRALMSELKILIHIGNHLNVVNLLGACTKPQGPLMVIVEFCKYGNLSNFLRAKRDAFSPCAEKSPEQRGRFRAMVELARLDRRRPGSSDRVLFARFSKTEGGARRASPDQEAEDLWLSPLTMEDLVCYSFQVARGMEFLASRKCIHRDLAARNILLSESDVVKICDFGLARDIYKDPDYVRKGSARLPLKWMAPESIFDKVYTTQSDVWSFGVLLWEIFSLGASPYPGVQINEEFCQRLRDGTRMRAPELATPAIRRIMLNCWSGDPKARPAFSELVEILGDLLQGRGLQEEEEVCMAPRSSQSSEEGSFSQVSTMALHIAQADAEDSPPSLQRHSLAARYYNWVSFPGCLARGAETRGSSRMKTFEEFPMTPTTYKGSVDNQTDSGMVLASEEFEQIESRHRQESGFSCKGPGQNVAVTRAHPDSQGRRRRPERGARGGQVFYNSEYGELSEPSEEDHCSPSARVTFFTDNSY
# Method in brief: as §1
# [17] = tested on: HUVECs; assay: Wound healing; format: cell-based; settings: 1.25 μM, 24 h
# Method in brief: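 HUVEC monolayers in 6-well plates were scratch-wounded, washed with PBS and treated with test compound (1.25 μM). Wounds were photographed under a microscope after 24 h. Values are mean ± SD from three independent experiments.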
# [18] = tested on: HepG2, Hepa3B2.1-7 and HCT116 cells; assay: MTT and crystal violet; format: cell-based; settings: MTT and crystal violet staining, time- and dose-dependent
# Method in brief: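 MTT: cells (2–5 × 10^3 per well) attached 24 h, then given graded concentrations of test compound (in DMSO): 6 days for liver cancer lines, 3 days for HCT116, and various times. MTT (5 mg/mL) added for 4 h; formazan dissolved in DMSO and absorbance read at 570 nm. Colony assay: 1.5 × 10^3 cells per well treated 10 days, fixed in 4% PFA 20 min, stained with 0.5% crystal violet 10 min, counted. Three independent experiments.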
# [19] = tested on: HCT116 xenograft; assay: HCT116 xenograft, medium-term tumor model; format: in vivo, Balb/c nude mice; settings: for tumor inhibitory rate: medium-term HCT116 model
# Method in brief: as §3
# [20] = tested on: ERK phosphorylation; assay: Western blot of VEGF-induced phosphorylation in HUVECs; format: cell-based; settings: 0.3 μM
# Method in brief: as §2
# [21] = tested on: HUVECs; assay: MTT assay in HUVECs; format: cell-based; settings: Homo sapiens, HUVEC, 48 h
# [22] = tested on: transgenic zebrafish embryos; assay: Angiogenesis in flk:eGFP transgenic zebrafish; format: in vivo; settings: 3 μM, 16 h
# [23] = tested on: HCT116, HepG2 and Hep3B2.1-7 cells; assay: Cellular ROS level by flow cytometry; format: cell-based; settings: 48 h, DCFH-DA
# Method in brief: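 Cells seeded at 3 × 10^4 per well in 6-well plates and grown 24 h, then exposed 48 h to graded concentrations of test compound or reference drug. Intracellular ROS stained with DCFH-DA (ROS assay kit), read by flow cytometry and quantified. DCFH-DA-stained HCT116 cells were also viewed by inverted fluorescence microscopy.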
# [24] = tested on: LO2 cells; assay: MTT assay in normal liver cells LO2; format: cell-based; settings: Homo sapiens, L02, 72 h, read-out: IC50, viability of normal liver cells LO2
smiles,measurement,setting,value
CC(=O)N[C@@H](CS)C(=O)O [NAC],effect on Lenvatinib-induced cell swelling / pyroptosis,[1],rescue Lenvatinib-induced pyroptosis
COC(=O)CC[C@H](NC(=O)[C@H](CC(=O)OC)NC(=O)OCc1ccccc1)C(=O)N[C@H](C(=O)N[C@@H](CC(=O)OC)C(=O)CF)C(C)C [Z-DEVD-FMK],effect on Lenvatinib-induced cell swelling / pyroptosis,[1],abolished
"COCCOCCOc1cc2nccc(Oc3ccc(NC(=O)NC4CC4)c(Cl)c3)c2cc1C(N)=O [ZLF-095, 4-(3-chloro-4-(3-cyclopropylureido)phenoxy)-7-(2-(2-methoxyethoxy)ethoxy)qui noline-6-carboxamide]",growth inhibition rate,[2]; 30 mg/kg,66.6%
same,growth inhibition rate,[2]; 80 mg/kg,81.5%
same,gross abnormalities,[2]; dose levels up to 80 mg/kg,no gross abnormalities were observed
same,liver images and H&E,[3]; 100 mg/kg oral,no visible abnormalities in the liver
same,"serum levels of BUN, CREA, GLB, UREAL, ALP, AST and ALT",[3]; 100 mg/kg oral,No aberrant serum levels
same,deaths during the study,[3]; 100 mg/kg oral,none
same,body weight,"[3]; 100 mg/kg oral, vs vehicle",no significant changes in body weight
same,invasion of HUVECs (transwell),[4],"significantly inhibited the invasion of HUVECs, similar to Lenvatinib"
same,IC50,[5],5 nM
same,body weight,"[6]; 50 mg/kg, 25 days",no influence on the weight
same,suppression of cancer growth,"[6]; 50 mg/kg, 25 days",75.2%
same,phosphorylation of VEGFR2 induced by 50 ng/mL VEGF-165,[7],obviously suppressed
same,expression of Ki67 in tumor tissues,[8]; immunohistochemistry,significantly decreased
same,micro-vessel density of tumors (CD31),[8],markedly decreased
same,number of apoptotic cells in tumor tissues (TUNEL),[8],increased
same,cell proliferation (EdU),[9],reduced cell proliferation in VEGF165-induced HUVECs in a dose-dependent manner
same,tumor inhibitory rate,[10]; 5 mg/kg oral once daily,72.7%
same,tumor inhibitory rate,[10]; 15 mg/kg oral once daily,83.9%
same,cell morphology (pyroptosis),[11],no such change was seen
same,STAT3 phosphorylation,[12],significantly inhibited
same,cleaved-caspase3 / caspase3 activation,[13],increased caspase3 activation
same,expression of N-GSDME,[13],had no effect
same,IC50,[14],2 nM
same,capillary tube formation of HUVECs,[15],inhibited capillary tube formation of HUVECs
same,IC50,[16],0.7 nM
same,migration of HUVECs (wound healing),[17],inhibited the migration of HUVECs slightly better than Lenvatinib
same,"proliferation of HepG2, Hepa3B2.1-7 and HCT116 cells",[18],significantly inhibited
same,tumor inhibitory rate,[19]; 5 mg/kg oral once daily,60.7%
same,tumor inhibitory rate,[19]; 15 mg/kg oral once daily,72.5%
same,ERK phosphorylation,[20],significantly inhibited
same,IC50,"[21]; read-out: IC50, viability of VEGF165-induced HUVECs",1770 nM
same,IC50,"[21]; read-out: IC50, viability of untreated HUVECs",10100 nM
same,formation of intersegmental vessels (ISV),[22],"significantly suppressed the formation of intersegmental vessels (ISV), similar to Lenvatinib"
"COc1cc2nccc(Oc3ccc(NC(=O)NC4CC4)c(Cl)c3)c2cc1C(N)=O [Lenvatinib, reference compound]",body weight,"[2]; 30 mg/kg, day 15",sustained weight loss
same,growth inhibition rate,[2]; 30 mg/kg,78.1%
same,intracellular ROS levels,[23],significantly increased
same,levels of ALP,[3]; 40 mg/kg oral,notably increased
same,levels of AST and ALT,[3]; 40 mg/kg oral,decreased
same,liver images and H&E,[3]; 40 mg/kg oral,focal necrosis and significant inflammatory cell infiltration
same,body weight,[3]; 40 mg/kg oral,obvious body weight loss
same,deaths during the study,[3]; 40 mg/kg oral,5/5
same,body weight / lethality,"[6]; 30 mg/kg, after 16 days",marked loss of body weight led to death in mice
same,body weight,[10]; 5 mg/kg,lower body weights than ZLF-095-treated group
same,tumor inhibitory rate,[10]; 5 mg/kg oral once daily,76.8%
same,cell morphology (pyroptosis),[11],large bubbles bulging from the cell membrane
same,cleaved-caspase3 / caspase3 activation,[13],obviously up‐regulated
same,expression of N-GSDME,[13],obviously up‐regulated
same,body weight,"[19]; medium-term (metaphase) HCT116 model, 5 mg/kg",lower body weights than ZLF-095-treated group
same,tumor inhibitory rate,[19]; 5 mg/kg oral once daily,66.5%
same,IC50,[24],14000 nM
